Test system: HEK-293T
Test: Multiplex assay against HEK293T
Format: toxicity, cell-based
Conditions: human
How it was run: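 Four dyes were applied at seeding to live cells: Hoechst33342, BioTracker Green Microtubule Cytoskeleton Dye, MitoTracker Red and Annexin V Alexa Fluor 680. Imaging after compound addition used a CQ1 microscope at 37°C and 5% CO2. CellPathfinder machine-learning gating then sorted cells into Hoechst high-intensity objects or normal cells, normal cells into healthy, pyknosed or fragmented nuclei, and pyknosed cells into mitotic or apoptotic, with tubulin, mitochondrial-mass and membrane-permeability phenotypes given as per cents of healthy-nucleus cells.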

[1] = 12 h, 1 µM, compound concentration 1 uM, replicate 1
[2] = 12 h, 1 µM, compound concentration 1 uM, replicate 2
[3] = 12 h, 10 µM, compound concentration 10 uM, replicate 1
[4] = 12 h, 10 µM, compound concentration 10 uM, replicate 2
[5] = 24 h, 1 µM, compound concentration 1 uM, replicate 1
[6] = 24 h, 1 µM, compound concentration 1 uM, replicate 2
[7] = 24 h, 10 µM, compound concentration 10 uM, replicate 1
[8] = 24 h, 10 µM, compound concentration 10 uM, replicate 2
[9] = 48 h, 1 µM, compound concentration 1 uM, replicate 1
[10] = 48 h, 1 µM, compound concentration 1 uM, replicate 2
[11] = 48 h, 10 µM, compound concentration 10 uM, replicate 1
[12] = 48 h, 10 µM, compound concentration 10 uM, replicate 2

SMILES: CN(C)C(=O)Cn1cc(-c2ccc(-c3cncc4ccccc34)cc2)cn1
- Population Apoptotic (%) [1]: 52%
- Population Fragmented Nuclei (%) [1]: 5%
- Population Healthy Nuclei (%) [1]: 81%
- Population Hoechst High Intensity Objects (%) [1]: 7%
- Population Membrane Permeable-Phenotype (%) [1]: 0%
- Population Mitochondria Different-Phenotype (%) [1]: 50%
- Population Mitotic Cells (%) [1]: 47%
- Population Normal (%) [1]: 92%
- Population Pyknosed Nuclei (%) [1]: 12%
- Population Tubulin-Different-Phenotype (%) [1]: 35%
- Total Cell Count [1]: 411
- Population Apoptotic (%) [2]: 40%
- Population Fragmented Nuclei (%) [2]: 4%
- Population Healthy Nuclei (%) [2]: 80%
- Population Hoechst High Intensity Objects (%) [2]: 2%
- Population Mitochondria Different-Phenotype (%) [2]: 58%
- Population Mitotic Cells (%) [2]: 59%
- Population Normal (%) [2]: 97%
- Population Pyknosed Nuclei (%) [2]: 14%
- Population Tubulin-Different-Phenotype (%) [2]: 23%
- Total Cell Count [2]: 337
- Population Apoptotic (%) [3]: 48%
- Population Fragmented Nuclei (%) [3]: 8%
- Population Healthy Nuclei (%) [3]: 73%
- Population Hoechst High Intensity Objects (%) [3]: 6%
- Population Membrane Permeable-Phenotype (%) [3]: 0%
- Population Mitochondria Different-Phenotype (%) [3]: 65%
- Population Mitotic Cells (%) [3]: 51%
- Population Normal (%) [3]: 93%
- Population Pyknosed Nuclei (%) [3]: 17%
- Population Tubulin-Different-Phenotype (%) [3]: 47%
- Total Cell Count [3]: 264
- Population Apoptotic (%) [4]: 69%
- Population Healthy Nuclei (%) [4]: 76%
- Population Hoechst High Intensity Objects (%) [4]: 19%
- Population Mitochondria Different-Phenotype (%) [4]: 69%
- Population Mitotic Cells (%) [4]: 30%
- Population Normal (%) [4]: 80%
- Population Pyknosed Nuclei (%) [4]: 15%
- Population Tubulin-Different-Phenotype (%) [4]: 43%
- Total Cell Count [4]: 321
- Population Apoptotic (%) [5]: 47%
- Population Fragmented Nuclei (%) [5]: 10%
- Population Healthy Nuclei (%) [5]: 79%
- Population Hoechst High Intensity Objects (%) [5]: 6%
- Population Membrane Permeable-Phenotype (%) [5]: 0%
- Population Mitochondria Different-Phenotype (%) [5]: 38%
- Population Mitotic Cells (%) [5]: 52%
- Population Normal (%) [5]: 93%
- Population Pyknosed Nuclei (%) [5]: 10%
- Population Tubulin-Different-Phenotype (%) [5]: 24%
- Total Cell Count [5]: 498
- Population Apoptotic (%) [6]: 40%
- Population Fragmented Nuclei (%) [6]: 6%
- Population Healthy Nuclei (%) [6]: 82%
- Population Hoechst High Intensity Objects (%) [6]: 7%
- Population Mitochondria Different-Phenotype (%) [6]: 45%
- Population Mitotic Cells (%) [6]: 60%
- Population Normal (%) [6]: 92%
- Population Tubulin-Different-Phenotype (%) [6]: 23%
- Total Cell Count [6]: 355
- Population Apoptotic (%) [7]: 48%
- Population Fragmented Nuclei (%) [7]: 9%
- Population Healthy Nuclei (%) [7]: 75%
- Population Hoechst High Intensity Objects (%) [7]: 6%
- Population Membrane Permeable-Phenotype (%) [7]: 0%
- Population Mitochondria Different-Phenotype (%) [7]: 65%
- Population Mitotic Cells (%) [7]: 51%
- Population Normal (%) [7]: 93%
- Population Pyknosed Nuclei (%) [7]: 14%
- Population Tubulin-Different-Phenotype (%) [7]: 44%
- Total Cell Count [7]: 283
- Population Apoptotic (%) [8]: 45%
- Population Fragmented Nuclei (%) [8]: 10%
- Population Hoechst High Intensity Objects (%) [8]: 14%
- Population Mitochondria Different-Phenotype (%) [8]: 53%
- Population Mitotic Cells (%) [8]: 54%
- Population Normal (%) [8]: 85%
- Population Pyknosed Nuclei (%) [8]: 13%
- Population Tubulin-Different-Phenotype (%) [8]: 30%
- Total Cell Count [8]: 362
- Population Apoptotic (%) [9]: 35%
- Population Fragmented Nuclei (%) [9]: 19%
- Population Healthy Nuclei (%) [9]: 74%
- Population Hoechst High Intensity Objects (%) [9]: 8%
- Population Membrane Permeable-Phenotype (%) [9]: 1%
- Population Mitochondria Different-Phenotype (%) [9]: 40%
- Population Mitotic Cells (%) [9]: 64%
- Population Normal (%) [9]: 91%
- Population Pyknosed Nuclei (%) [9]: 6%
- Population Tubulin-Different-Phenotype (%) [9]: 25%
- Total Cell Count [9]: 554
- Population Apoptotic (%) [10]: 60%
- Population Fragmented Nuclei (%) [10]: 11%
- Population Healthy Nuclei (%) [10]: 82%
- Population Hoechst High Intensity Objects (%) [10]: 5%
- Population Membrane Permeable-Phenotype (%) [10]: 0%
- Population Mitochondria Different-Phenotype (%) [10]: 32%
- Population Mitotic Cells (%) [10]: 39%
- Population Normal (%) [10]: 94%
- Population Pyknosed Nuclei (%) [10]: 5%
- Population Tubulin-Different-Phenotype (%) [10]: 17%
- Total Cell Count [10]: 430
- Population Apoptotic (%) [11]: 66%
- Population Fragmented Nuclei (%) [11]: 23%
- Population Healthy Nuclei (%) [11]: 63%
- Population Hoechst High Intensity Objects (%) [11]: 11%
- Population Membrane Permeable-Phenotype (%) [11]: 0%
- Population Mitochondria Different-Phenotype (%) [11]: 56%
- Population Mitotic Cells (%) [11]: 33%
- Population Normal (%) [11]: 88%
- Population Pyknosed Nuclei (%) [11]: 12%
- Population Tubulin-Different-Phenotype (%) [11]: 30%
- Total Cell Count [11]: 379
- Population Apoptotic (%) [12]: 59%
- Population Healthy Nuclei (%) [12]: 70%
- Population Hoechst High Intensity Objects (%) [12]: 8%
- Population Mitochondria Different-Phenotype (%) [12]: 43%
- Population Mitotic Cells (%) [12]: 40%
- Population Normal (%) [12]: 91%
- Population Pyknosed Nuclei (%) [12]: 6%
- Population Tubulin-Different-Phenotype (%) [12]: 23%
- Total Cell Count [12]: 429
